Laboratory results from the RNAGym collection of RNA variant scans (doi:10.1126/science.aae0568).
Variants at the floor of the assay were thinned out.

B1: tRNA (parent)
chain: GUUCCGUUGGCGUAAUGGUAACGCGUCUCCCUCCUAAGGAGAAGACUGCGGGUUCGAGUCCCGUACGGAACG

Variants of: B1
Test: yeast fitness relative to wild type (ratio to wild type); higher = fitter; tRNA-Arg(CCU), competitive growth, 37 C, YPD
Method in brief: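 Changes in genotype frequencies gave Darwinian fitness relative to wild type. Frequencies were read by 100-nucleotide paired-end sequencing of gene amplicons before and after pooled Saccharomyces cerevisiae strains, carrying tRNA-Arg(CCU) gene variants at the native locus, were competed in YPD at 37°C for 24 hours in six replicates. A genotype was kept only with ≥ 100 starting reads, and estimates < 0.5 were set to 0.5.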
C22G A45G showed a yeast fitness of 0.867. Variant C11A A37G C49A has a yeast fitness of 0.653. Work on A15G C27G yielded a yeast fitness of 0.564. Work on G23C C31G G44C U47A C66U A69C yielded a yeast fitness of at most 0.5. C31U U35A A37G A40C U47C U64G gave a yeast fitness of 0.512. C4U C24G G50A gave a yeast fitness of at most 0.5. Variant A20U C49U has a yeast fitness of 0.899. Work on U13C G23C C49U yielded a yeast fitness of at most 0.5. For U28C G52C U64A, the yeast fitness was at most 0.5. Work on C29G A40U yielded a yeast fitness of 0.555. Variant U16A C30U A36U G63A has a yeast fitness of at most 0.5. Work on C24U U26G G41A A57U yielded a yeast fitness of 0.641. In the case of G23C A57G G63C A65U, the yeast fitness is reported as at most 0.5. In the case of U26C U32A C34U G38C G51A A57C A65C, the yeast fitness is reported as at most 0.5. C22U C33U A69C gave a yeast fitness of 0.522. In the case of G10A A43G G52C U53C G63C, the yeast fitness is reported as at most 0.5. In the case of A65G C66G A70G, the yeast fitness is reported as at most 0.5. With A15U G58A the yeast fitness was 1. U8G C24U C29G A45G C61U A65C G67A G68A gave a yeast fitness of 0.568. U28C C31U A36G G63C showed a yeast fitness of at most 0.5. Work on C5U U19A G25C C29A A43U yielded a yeast fitness of at most 0.5. In the case of U7G A70C, the yeast fitness is reported as 0.972. Work on U8C C11G A15C A70C yielded a yeast fitness of at most 0.5. With G25A U26A C55G G68C A69G the yeast fitness was at most 0.5. For A21U C22A G38C A45U, the yeast fitness was at most 0.5. Variant C24A C29G A45G U54A has a yeast fitness of at most 0.5. G6A U26C showed a yeast fitness of 0.842. With G18A C33G the yeast fitness was at most 0.5. In the case of C22G C24A C61G C66A, the yeast fitness is reported as at most 0.5. Variant A15U U16C U35A G44A has a yeast fitness of at most 0.5. For U7G C46U A70G, the yeast fitness was 0.752. G9C C34G showed a yeast fitness of 0.548. A15U A37C A43U showed a yeast fitness of 0.514. G17A C22A A45U A70U gave a yeast fitness of at most 0.5. Work on G23C U28A A36C yielded a yeast fitness of at most 0.5. For C24G G25A C31G A57U, the yeast fitness was 0.532. C5U C24U A42C gave a yeast fitness of 0.746. Variant U2C C11U G12A A15G U54C C66U G68C A69U has a yeast fitness of at most 0.5. With A45C G52A the yeast fitness was 0.731. With C24U U32A the yeast fitness was 0.784. With C30U C33U A43G the yeast fitness was 0.569. In the case of C31U A65U, the yeast fitness is reported as 0.955. Work on G12C C24G A37C yielded a yeast fitness of at most 0.5. Work on G25U A36U G56C A65C yielded a yeast fitness of 0.521. U2A U35C showed a yeast fitness of 0.875. For A21G C30G, the yeast fitness was 0.784. Work on G12A A15G C31A yielded a yeast fitness of at most 0.5. In the case of U13C G25A C31U, the yeast fitness is reported as 0.749. Work on G38A A42C yielded a yeast fitness of 0.734. Variant C29G A43C has a yeast fitness of 0.661. In the case of G10A U13C A21U, the yeast fitness is reported as at most 0.5. For C27A U64A G68C, the yeast fitness was at most 0.5. Variant C4A U13G has a yeast fitness of 0.619. U3C G12C A37U G51A C62U G63A showed a yeast fitness of at most 0.5. Variant C4U C22A U35A C49G G63C has a yeast fitness of at most 0.5. In the case of C5U U8C A36G A40G C60A, the yeast fitness is reported as at most 0.5. For G6A C11A A14C U19C U32A U35C A42C, the yeast fitness was at most 0.5. For C5G C22G U28A C31G C55A G68C, the yeast fitness was 0.551. U19A C24U G25C C49U showed a yeast fitness of at most 0.5. For U2C G10C G51A C60U G67A, the yeast fitness was at most 0.5. U8A C61U showed a yeast fitness of 0.718. U32C C60G C62G showed a yeast fitness of at most 0.5. Work on C22U C31G C33A G38A U47A yielded a yeast fitness of at most 0.5. Work on G10A U35A G52C C66U yielded a yeast fitness of at most 0.5. C22U A45U gave a yeast fitness of 0.909. In the case of G23C C30G C62U, the yeast fitness is reported as at most 0.5. For C5U C11U G25C, the yeast fitness was 0.694. U2A U13C U16A G56C A57G C62U gave a yeast fitness of 0.528. For C5U G9A U13A, the yeast fitness was 0.882. A15U C24G gave a yeast fitness of 0.647. Variant G44A A70C has a yeast fitness of 0.837. For G38C A65C C66U, the yeast fitness was at most 0.5. Variant U2G C11G G12A A20U C31G G68C has a yeast fitness of at most 0.5. With C5G C34G C62A G63A the yeast fitness was at most 0.5. In the case of C4U A43C C62U, the yeast fitness is reported as 0.965. For C24U U35C A70U, the yeast fitness was 0.541. In the case of G10A C22U C27U C33U A43U U54C, the yeast fitness is reported as at most 0.5. With C55U C66G A70C the yeast fitness was at most 0.5. In the case of A14C C27G C46G A57G A65G, the yeast fitness is reported as at most 0.5. Variant C11G C27G C55A has a yeast fitness of at most 0.5. For A15G C60G, the yeast fitness was 0.668. With G23U A43G the yeast fitness was 0.758. In the case of C66G G68C, the yeast fitness is reported as 0.634. Variant U35C A36C A40U C61G has a yeast fitness of at most 0.5. G41C gave a yeast fitness of 0.967. C4A G18A C29U C66A showed a yeast fitness of at most 0.5. G23C C24G C34G U64A gave a yeast fitness of at most 0.5. Variant G10C C31U A57C C62A has a yeast fitness of at most 0.5. U7A G12A C24U G25C A42U gave a yeast fitness of at most 0.5. Variant U53A G67C has a yeast fitness of 0.664. Variant U13G U28A U53C C55G C66A has a yeast fitness of at most 0.5. Variant G10C A21G G23A has a yeast fitness of at most 0.5. In the case of C33U A43G C62G, the yeast fitness is reported as at most 0.5. In the case of G23C G68C, the yeast fitness is reported as 0.697. For C34U G39A C62U, the yeast fitness was 0.607. U3A G48C gave a yeast fitness of 0.842. Variant U16C C22U U47A C60G C62A has a yeast fitness of at most 0.5. U7C C27G A69U showed a yeast fitness of 0.632. Variant C11G G67C has a yeast fitness of 0.581. Work on C4U C22G G67A yielded a yeast fitness of 0.689. Work on G9C A14G A43C yielded a yeast fitness of at most 0.5. With U7G G25C A40U the yeast fitness was 0.556. With C5G A20G A40G G44A C46G A70C the yeast fitness was at most 0.5. C5U C22U C66U gave a yeast fitness of at most 0.5. Work on G17C C24G C46G C66U yielded a yeast fitness of at most 0.5. Work on G12A U54G A65U G67A yielded a yeast fitness of at most 0.5. A20G C31G C46G G50A showed a yeast fitness of at most 0.5. With A14G U19A the yeast fitness was 0.809. G39A A69C showed a yeast fitness of 0.818. C11G A15U C24G A40G C61A gave a yeast fitness of at most 0.5. C11A A21C C30U gave a yeast fitness of 0.678. For C4G C5U U35C A37U C61A, the yeast fitness was at most 0.5. For A20U A43U G48C C60G, the yeast fitness was at most 0.5. Work on U19C G25C G51C C60U yielded a yeast fitness of at most 0.5. With A14G A20C A57G the yeast fitness was 0.677. In the case of C4A C34G C62A C66U, the yeast fitness is reported as at most 0.5. Work on A21G C34G C61U A70C yielded a yeast fitness of 0.555. With A14U C55U the yeast fitness was at most 0.5. Work on C4A C11U G56C C62G G68C yielded a yeast fitness of at most 0.5. With G12C A14G A15C G41A A42C G50C A70G the yeast fitness was at most 0.5. U7G A57G G68U showed a yeast fitness of at most 0.5. C33G A36G G51C U64A C66U A69C gave a yeast fitness of at most 0.5. C5A G10C G17A A40U U64C showed a yeast fitness of 0.582. A15C A20G G25C C29U U35C A43U showed a yeast fitness of at most 0.5. For G10C G67U, the yeast fitness was 0.689. For G41A C46U C49A, the yeast fitness was at most 0.5. Work on A21U C24U yielded a yeast fitness of 0.703. A14C G63C showed a yeast fitness of 0.535. For C46U A57G, the yeast fitness was 0.994. A20C C29U U32A A70U showed a yeast fitness of at most 0.5. With U2A U16C the yeast fitness was 0.88. G10C A14C A40C C60A G63A showed a yeast fitness of at most 0.5. With C4U C30A A42C the yeast fitness was 0.582. U3C C31U G44A showed a yeast fitness of 0.721. G9C U32C U53C gave a yeast fitness of at most 0.5. Work on C27U C31U U53C A70U yielded a yeast fitness of at most 0.5. C22U C24U U47C gave a yeast fitness of 0.705. For U8A A42U U59A, the yeast fitness was at most 0.5. With G6A G44A C46A G52A the yeast fitness was 0.629. In the case of G6A C11A, the yeast fitness is reported as 0.639. C11A A15U A20C C34G gave a yeast fitness of at most 0.5. C22A C34G A37C showed a yeast fitness of at most 0.5. With C5G G10A A40G A70G the yeast fitness was at most 0.5. U16C G58A gave a yeast fitness of 0.87. Variant U8C G9A U13A A15G A37U C46U G68A has a yeast fitness of at most 0.5. For A14U C34U A40U G50C, the yeast fitness was at most 0.5. For U8C U26C, the yeast fitness was 0.837. For C11U U16A G67A, the yeast fitness was 0.551. With C49G G67C the yeast fitness was 0.84. C46U C49A showed a yeast fitness of 0.858. For G17C A21C C34G A37U A42U A57G, the yeast fitness was at most 0.5. With C4U C61G the yeast fitness was 0.63. Work on U26C A43U G48C C60G yielded a yeast fitness of at most 0.5. Work on G48A G68U A70C yielded a yeast fitness of 0.809. C34G C55G U59C C60U G67U showed a yeast fitness of 0.555. With G56A A65G C66U the yeast fitness was 0.763. For U16C A20G, the yeast fitness was 0.976. With U16C G17A C33U C49A C62G the yeast fitness was 0.57. In the case of C33G C34A A43G C55A, the yeast fitness is reported as 0.635. In the case of C24A C27U U28G G68U, the yeast fitness is reported as 0.529. In the case of C4A G18C C29A C31A C66U, the yeast fitness is reported as at most 0.5. Variant G23A C27U A45U has a yeast fitness of 0.668. For C11A C27A A40C A43G G48C A65G, the yeast fitness was 0.541. Work on C5A A20U A21U C34G A65G G67A yielded a yeast fitness of at most 0.5. Work on C62U G67A yielded a yeast fitness of 0.849. For U8C A37G G38C G51A, the yeast fitness was at most 0.5. With U3C G6A G18C A45U G68A the yeast fitness was at most 0.5.
